Assay outcomes from PubChem.
SIRT5 inh: blocks human SIRT5 desuccinylation of peptide; Q9NXA8; Purified SirT5, succinyl-peptide AMC, trypsin-coupled fluorescence; inhibition, % at 15 µM; 330,000 compounds, 1.1% hits; in the data active = inhibition above about 15%; inconclusive = no clear call, values can overlap the other calls
Target sequence (Q9NXA8 whole entry, looked up): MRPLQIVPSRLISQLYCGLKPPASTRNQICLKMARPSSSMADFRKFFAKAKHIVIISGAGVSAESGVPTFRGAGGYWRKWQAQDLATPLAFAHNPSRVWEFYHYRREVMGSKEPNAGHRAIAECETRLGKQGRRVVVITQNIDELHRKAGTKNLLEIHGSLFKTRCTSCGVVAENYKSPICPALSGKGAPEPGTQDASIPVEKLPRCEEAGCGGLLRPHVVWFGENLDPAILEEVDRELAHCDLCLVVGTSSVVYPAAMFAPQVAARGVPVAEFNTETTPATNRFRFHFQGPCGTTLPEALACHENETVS
FGF22 binding: binders of recombinant human FGF22 by thermal shift; activity (Tm shift, normalised), % at 9.99 µM; AID 651658; SYPRO orange fluorescence; percent of sucrose octasulfate shift, DMSO zero; Q9HCT0; 340,000 compounds, 1.5% hits;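 active = mean Tm shift, scaled 0 neutral to 100 positive control, at about 1.3% or above, every replicate too, limit read from the data; inconclusive = no clear call, values can overlap the other calls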
Target sequence (Q9HCT0 whole entry, looked up): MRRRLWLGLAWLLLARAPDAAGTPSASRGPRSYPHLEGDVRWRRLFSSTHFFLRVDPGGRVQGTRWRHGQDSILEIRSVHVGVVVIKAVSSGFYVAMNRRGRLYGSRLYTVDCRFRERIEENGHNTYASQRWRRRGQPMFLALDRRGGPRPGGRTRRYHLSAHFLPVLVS
FN deposition inh: fibronectin deposition inhibition | AH1F fibroblasts, Alexa488-fibronectin deposition fluorescence, overnight | inhibition, % at 12.6 µM | 350,000 compounds, 0.086% hits | AID 743247;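 active = mean inhibition across replicates of 30% or more, regardless of how many single replicates reach that level; inconclusive = mean under 30% yet at least half of replicates reach 30%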;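 also: positive control wells lacked labelled fibronectin entirely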
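Material – AH1F fibroblast monolayer, labelled fibronectin deposition · Reagent – labelled fibronectin 24 nM · Timing – 1 h adhesion, overnight exposure · Measured by – fluorescence at 485 nm excitation, 525 nm emission · Read-out – inhibition of fibronectin deposition signal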
rRNA inh HTS: selective bacterial rRNA inhibition in E. coli; 350,000 compounds, 1.6% hits; GFP signal change (wild-type ribosome), % (test concentration not listed); E. coli WT GFP vs humanized-ribosome RFP mutants, fluorescence, 24 h; stronger effect = lower value; DMSO median 0, no signal -100;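 active = significant combined selectivity score with lowered wild-type GFP, culture density cut under 30%, mutant RFP and density less affected; inactive = any of these conditions unmet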
E-selectin induc: E-selectin induction on HUVECs | HUVEC E-selectin immunofluorescence imaging; normalized: neutral wells 0, TNF-alpha wells 100 | activation, % at 7.58 µM | 260,000 compounds, 0.37% hits;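 active = mean E-selectin-positive cell signal at least 10% of the positive control, reached in at least 60% of replicates, without over 20% cell loss; inconclusive = no rule given, readout overlaps actives, possibly toxicity-flagged; inactive = the rest, including those meeting only one limit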
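System: HUVEC, human umbilical vein endothelial cells; quantity: 3,000 cells/well; buffer or medium: EGM-2 medium, gelatin-coated wells; dosing: single-point compound dose; detection: immunofluorescence imaging; evaluation: % PE-positive cells; benchmarks: TNF-alpha, DMSO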
Statin myotox sup: suppressors of simvastatin-induced myotoxicity in C2C12 myotubes; ATP luminescence, 48 h; scaled: DMSO 0, geranylgeraniol control 100; rescue of ATP level, % at 7.49 µM; 330,000 compounds, 0.78% hits;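 active = mean ATP rescue above about 67%, or every replicate alone reaching that limit, limit read from the data, passing the limit was not always enough; inconclusive = no clear call, values can overlap the other calls; inactive = mean under the limit and some replicate under it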;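 also: myotubes were challenged with 10 µM simvastatin during compound exposure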
Numbers without * were called inactive; ? = inconclusive; · = no result given; ! = not confirmed by another sample. In the library only some 4% were active in any assay of this set; here they are far more common.

SMILES	SIRT5 inh	FGF22 binding	FN deposition inh	rRNA inh HTS	E-selectin induc	Statin myotox sup
O=C(Oc1ccc(Br)cc1)c1n[nH]c(=O)c2ccccc12	1	43*	-2	17	0	-3
COc1ccc(-c2csc(NC(=O)C3CC(=O)N(Cc4ccco4)C3)n2)cc1 (centres undefined)	-1	42	8	-41	-1	·
COc1cc(OC)cc(C(=O)N[C@H](C(=O)OCC(=O)Nc2ccc(C)cc2C)C(C)C)c1	4	·	9	-8	·	·
COc1ccc(C2=Nn3c(nnc3-c3ccccc3F)SC2)cc1OC1CCOC1 (centres undefined)	·	0	4	1	2	-11
Cc1ccc(-c2ccc3c(c2)O[C@@H](CN(C)Cc2ccc(C(=O)O)cc2)[C@@H](C)CN([C@H](C)CO)S3(=O)=O)cc1	5	0	·	-9	0	20
COc1ccc2ccccc2c1C1CC(=O)N2CN(C3CCCCC3)CSC2=C1C#N (centres undefined)	17*	0	9	7	0	10
CCN(CC)S(=O)(=O)c1ccc(NC(=S)NC(=O)C(C)C)cc1	-1	0	5	·	0	·
CC(C)c1ccc2c(c1)C(N1CCN(C)CC1)Cc1cccnc1S2 (centres undefined)	9	0	-2	-22*	0	·
Cc1nc(N2CCN(c3ccccn3)CC2)c2c(C)c(C(=O)Nc3ccc(F)cc3Cl)sc2n1	-5	0	4	0	43*	-10
Cc1cc(C(=O)Nc2cccc3c2O[C@H](CN(C)CC2CC2)[C@H](C)CN([C@H](C)CO)C3=O)n(C)n1	16*	0	·	2	0	3
CCN(CC)S(=O)(=O)c1ccc(C(=O)N2CCc3ccccc32)cc1	16*	42	-1	8	0	8
CN(Cc1ccc(Br)cc1)C(=O)CCN1C(=O)c2cccc([N+](=O)[O-])c2C1=O	-3	0	4	3	0	-4
C[C@H]1CN([C@@H](C)CO)C(=O)CCCn2nncc2CO[C@@H]1CN(C)C(=O)c1ccc2ccn(C)c2c1	38*!	0	3	2	0	0
Clc1ccccc1OCCNc1nc(NCC2CC2)nc2ccsc12	23*	-1	-1	-51	0	-26
CCOc1ccc(NC(=O)Nc2cc(-c3ccccc3)sc2C(=O)OC)cc1	16*	0	3	5	·	-1
CCN(CC)S(=O)(=O)c1ccc(NC(=S)NC(=O)CC(C)C)cc1	33*	0	1	-6	0	·
C[C@@H]1C(=O)N[C@H](c2ccccc2)CC=CC[C@H](C)Oc2ccccc2C(=O)N1C (mixture of isomers)	·	·	-1	-6	·	·
C[C@H]1CN([C@@H](C)CO)C(=O)c2cc(NC(=O)Nc3ccc(C(F)(F)F)cc3)ccc2O[C@@H]1CN(C)S(=O)(=O)c1ccccc1	-3	0	·	-2	133*	-3
COc1ccc2cc3cc(C(=O)N4CCCCC4C)oc3nc2c1 (centres undefined)	18*	0	-1	-18	3	-56
CCOC(=O)[C@]12CCC=C1N(Cc1ccccc1)C(=O)[C@H](CC(=O)NCCC(C)C)C2	2	0	·	-24*	0	·
C[C@H](NC(=O)C[C@@H]1C=C[C@@H](NC(=O)CN2CCOCC2)[C@@H](CO)O1)c1ccccc1	27*!	0	2	5	0	-2
CCOc1ccccc1C(=O)OCC(=O)NCCc1ccc(OC)cc1	-6	0	-5	-22*	0	8
CC(C)N1CCN(Cc2cc(F)ccc2-n2cccn2)CC1CCO (centres undefined)	20*	0	-3	7	·	7
C[C@H]1CN([C@@H](C)CO)C(=O)Cc2cc(NS(=O)(=O)c3cn(C)cn3)ccc2O[C@@H]1CN(C)Cc1ccc(-c2ccccc2)cc1	-6	0	·	7	1	88*
CO[C@H]1CN(C)C(=O)c2cc(NS(=O)(=O)c3ccccc3C)ccc2OC[C@@H](C)N(S(C)(=O)=O)C[C@@H]1C	-3	0	·	·	·	-3
SMILES	SIRT5 inh	FGF22 binding	FN deposition inh	rRNA inh HTS	E-selectin induc	Statin myotox sup
FC(F)(F)c1ccc(-c2nc3ccccc3s2)cc1	-3	0	-3	0	0	-10
CCC(C)NC(=O)CCn1c(-c2ccc(F)cc2)cc(C(C)=O)c1C (centres undefined)	-3	0	-3	0	·	·
Cc1ccc2nc(/C(C#N)=C/c3ccc(O)c(O)c3)[nH]c2c1	20*	0	-8	7	·	4
COc1ccc(S(=O)(=O)NCCSc2ccc(Cl)cc2)cc1OC	-2	0	·	-38*	·	8
O=C(Nc1ccc2c(c1)OCO2)N[C@H]1CC[C@H](CCNC(=O)C2CC2)O[C@@H]1CO	31*	0	-4	-3	0	-15
COc1ccc(CN2CC3(CN(C(=O)Nc4cccc(F)c4)C3)c3c([nH]c4cc(OC)ccc34)[C@H]2CO)cc1	1	0	·	-5	-1	·
Cc1noc(C)c1NC(=O)N(C)C[C@@H]1Oc2c(NC(=O)c3ccncc3)cccc2C(=O)N([C@@H](C)CO)C[C@@H]1C	-10	0	·	4	15	-3
C[C@@H]1CCCCO[C@H](CN(C)Cc2ccc(C(=O)O)cc2)[C@@H](C)CN([C@H](C)CO)C(=O)c2cc(NC(=O)Nc3ccc4c(c3)OCO4)ccc2O1	10	-1	·	2	0	·
[O-][N+](=C(c1ccccc1)c1ccccc1)c1ccccc1	·	43*	-5	7	0	-3
COc1cc(C(=O)c2ccccc2Cl)c([N+](=O)[O-])cc1OC	2	44*	-5	2	3	-4
Cc1noc(C)c1NC(=O)Nc1cccc2c1O[C@H](CN(C)C(=O)Nc1cccc3ccccc13)[C@H](C)CN([C@H](C)CO)C2=O	1	0	·	0	0	-2
CC(C)C(=O)Nc1nnc(NC(=S)Nc2ccccc2)s1	4	0	·	-34*	·	23
COc1ccc(O)c(C(=O)c2cnn(-c3ccccc3)c2)c1	-4	0	1	-27*	1	17
CCC(=O)NC[C@H]1[C@@H](c2ccccc2)[C@H](CO)N1C(=O)C1CCC1	20*	-1	·	2	1	4
CC(C)OC(=O)C1C(=O)CC(C)(O)C(C(=O)OC(C)C)C1c1cccc([N+](=O)[O-])c1 (centres undefined)	-1	0	1	13	0	·
C[C@H]1CN([C@@H](C)CO)C(=O)Cc2cc(NS(=O)(=O)c3ccc(Cl)cc3)ccc2O[C@@H]1CN(C)CC1CCCCC1	·	·	·	-4	-13	112*
